Source: ChEMBL document CHEMBL1122579, “Synthesis and biological activity of nucleosides and nucleotides related to the antitumor agent 2-beta-D-ribofuranosylthiazole-4-carboxamide” (J Med Chem, 1984)
Each block holds one molecule with its values, some of them ahead of it.

Tests used:
Mus musculus [1] = assay: Mice were inoculated intraperitoneally with L1210 leukemia cells and the percentage ILS of the mice with the compound was evaluated at a dose of 25 mg/kg; assay type: functional; settings: L1210, ip, route intraperitoneal
Mus musculus [2] = assay: Mice were inoculated intraperitoneally with L1210 leukemia cells and the percentage ILS of the mice with the compound was evaluated at a dose of 200 mg/kg; assay type: functional; settings: L1210, ip, route intraperitoneal
Method in brief: (§1)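 Mice implanted ip with L1210 leukemia, in groups of six, with 36 untreated controls. Drug given ip on days 1-5 at 50-800 mg/kg. Endpoint was median life span in days, with percent increase in life span (ILS) relative to untreated controls. Body weight change was taken as day 5 minus day 1 average weight.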

Mus musculus [3] = assay: Mice were inoculated intraperitoneally with L1210 leukemia cells and the median life span of the mice with the compound was evaluated at a dose of 50 mg/kg; assay type: functional; settings: route intraperitoneal; method in brief: as §1
Mus musculus [4] = assay: Mice were inoculated intraperitoneally with L1210 leukemia cells and the median life span of the mice with the compound was evaluated at a dose of 200 mg/kg; assay type: functional; settings: route intraperitoneal; method in brief: as §1
Mus musculus [5] = assay: Mice were inoculated intraperitoneally with L1210 leukemia cells and the median life span of the mice with the compound was evaluated at a dose of 400 mg/kg; assay type: functional; settings: route intraperitoneal; method in brief: as §1
Mus musculus [6] = assay: Mice were inoculated intraperitoneally with L1210 leukemia cells and the percentage ILS of the mice with the compound was evaluated at a dose of 100 mg/kg; assay type: functional; settings: L1210, ip, route intraperitoneal; method in brief: as §1
Mus musculus [7] = species on record: Mus musculus; assay: Compound was evaluated for the cytotoxicity to L1210 leukemia cells in culture at ~1.6-fold higher concentrations and expressed as ID50; assay type: functional; settings: read-out: ID50 (the source's name)
Mus musculus [8] = assay: Mice were inoculated intraperitoneally with L1210 leukemia cells and the change in body weight of the mice with the compound was evaluated at a dose of 800 mg/kg; assay type: functional; settings: route intraperitoneal
Method in brief: (§2)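 Mice received intraperitoneally implanted L1210 leukemia, with groups of six treated mice and 36 untreated controls. Compound was given intraperitoneally on days 1-5. Body weight change was the average weight on day 5 minus the average on day 1, in grams. Median life span and % ILS were recorded against the untreated controls.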

Mus musculus [9] = assay: Mice were inoculated intraperitoneally with L1210 leukemia cells and the change in body weight of the mice with the compound was evaluated at a dose of 50 mg/kg; assay type: functional; settings: route intraperitoneal; method in brief: as §2
Mus musculus [10] = assay: Mice were inoculated intraperitoneally with L1210 leukemia cells and the change in body weight of the mice with the compound was evaluated at a dose of 100 mg/kg; assay type: functional; settings: route intraperitoneal; method in brief: as §2
Mus musculus [11] = assay: Mice were inoculated intraperitoneally with L1210 leukemia cells and the change in body weight of the mice with the compound was evaluated at a dose of 25 mg/kg; assay type: functional; settings: route intraperitoneal
Mus musculus [12] = assay: Mice were inoculated intraperitoneally with L1210 leukemia cells and the percentage ILS of the mice with the compound was evaluated at a dose of 800 mg/kg; assay type: functional; settings: L1210, ip, route intraperitoneal; method in brief: as §1
Mus musculus [13] = assay: Mice were inoculated intraperitoneally with L1210 leukemia cells and the change in body weight of the mice with the compound was evaluated at a dose of 400 mg/kg; assay type: functional; settings: route intraperitoneal; method in brief: as §2
Mus musculus [14] = assay: Mice were inoculated intraperitoneally with L1210 leukemia cells and the percentage ILS of the mice with the compound was evaluated at a dose of 400 mg/kg; assay type: functional; settings: L1210, ip, route intraperitoneal; method in brief: as §1
Mus musculus [15] = assay: Mice were inoculated intraperitoneally with L1210 leukemia cells and the median life span of the mice with the compound was evaluated at a dose of 800 mg/kg; assay type: functional; settings: route intraperitoneal; method in brief: as §1
Mus musculus [16] = assay: Mice were inoculated intraperitoneally with L1210 leukemia cells and the change in body weight of the mice with the compound was evaluated at a dose of 200 mg/kg; assay type: functional; settings: route intraperitoneal; method in brief: as §2
Mus musculus [17] = assay: Mice were inoculated intraperitoneally with L1210 leukemia cells and the median life span of the mice with the compound was evaluated at a dose of 100 mg/kg; assay type: functional; settings: route intraperitoneal; method in brief: as §1
Mus musculus [18] = assay: Mice were inoculated intraperitoneally with L1210 leukemia cells and the median life span of the mice with the compound was evaluated at a dose of 25 mg/kg; assay type: functional; settings: route intraperitoneal
Mus musculus [19] = assay: Mice were inoculated intraperitoneally with L1210 leukemia cells and the percentage ILS of the mice with the compound was evaluated at a dose of 50 mg/kg; assay type: functional; settings: L1210, ip, route intraperitoneal; method in brief: as §1
[20] = target: purine nucleoside phosphorylase (human) (UniProt P00491); assay: Compound was evaluated for the concentration which […] inosine phosphorolysis by human lymphoblast purine nucleoside phosphorylase and expressed as IC50
T-cells (human) = assay: Compound was evaluated for the cytotoxicity to T cells in the presence of 2'-deoxyguanosine and expressed as ED50

SMILES: NC(=O)c1csc([C@@H]2O[C@H](CO)[C@@H](O)[C@H]2O)n1 [TIAZOFURIN]
- ILS at 25 mg/kg (Mus musculus [1]): 58%
- ILS at 200 mg/kg (Mus musculus [2]): 103%
- Median life span (Mus musculus [3]): 13.5 days
- Median life span (Mus musculus [4]): 16.5 days
- Median life span (Mus musculus [5]): 16.2 days
- ILS at 100 mg/kg (Mus musculus [6]): 82%
- IC50 (Mus musculus [7]): 1.9 µM
- Body weight change (Mus musculus [8]): -4.4 g
- Body weight change (Mus musculus [9]): -2.1 g
- Body weight change (Mus musculus [10]): -2.5 g
- Body weight change (Mus musculus [11]): -2.6 g
- ILS at 800 mg/kg (Mus musculus [12]): 85%
- Body weight change (Mus musculus [13]): -3.9 g
- ILS at 400 mg/kg (Mus musculus [14]): 100%
- Median life span (Mus musculus [15]): 15 days
- Body weight change (Mus musculus [16]): -2.9 g
- Median life span (Mus musculus [17]): 14.8 days
- Median life span (Mus musculus [18]): 12.8 days
- ILS at 50 mg/kg (Mus musculus [19]): 66%

SMILES: NC(=O)c1csc([C@@H]2O[C@H](COP(=O)(O)O)[C@@H](O)[C@H]2O)n1
- ILS at 200 mg/kg (Mus musculus [2]): 159%
- Median life span (Mus musculus [3]): 11.3 days
- Median life span (Mus musculus [4]): 21.5 days
- Median life span (Mus musculus [5]): 15.2 days
- ILS at 100 mg/kg (Mus musculus [6]): 86%
- IC50 (Mus musculus [7]): 3.2 µM
- Body weight change (Mus musculus [8]): -3.6 g
- Body weight change (Mus musculus [9]): -0.6 g
- Body weight change (Mus musculus [10]): -1 g
- ILS at 800 mg/kg (Mus musculus [12]): 96%
- Body weight change (Mus musculus [13]): -2 g
- ILS at 400 mg/kg (Mus musculus [14]): 83%
- Median life span (Mus musculus [15]): 16.3 days
- Body weight change (Mus musculus [16]): -1.4 g
- Median life span (Mus musculus [17]): 15.5 days
- ILS at 50 mg/kg (Mus musculus [19]): 36%

SMILES: NC(=O)c1csc([C@@H]2O[C@@H]3COP(=O)(O)O[C@H]3[C@H]2O)n1
- ILS at 200 mg/kg (Mus musculus [2]): 52%
- Median life span (Mus musculus [3]): 13.3 days
- Median life span (Mus musculus [4]): 17.7 days
- Median life span (Mus musculus [5]): 18 days
- ILS at 100 mg/kg (Mus musculus [6]): 23%
- Body weight change (Mus musculus [9]): -1.1 g
- Body weight change (Mus musculus [10]): -0.6 g
- Body weight change (Mus musculus [13]): -3.1 g
- ILS at 400 mg/kg (Mus musculus [14]): 55%
- Body weight change (Mus musculus [16]): -1.9 g
- Median life span (Mus musculus [17]): 14.3 days
- ILS at 50 mg/kg (Mus musculus [19]): 14%

- IC50 [20]: 300 µM
SMILES: N=C(N)c1csc([C@@H]2O[C@H](CO)[C@@H](O)[C@H]2O)n1
- EC50 (T-cells (human)): 77 µM
